Measured values as given in paper PMC6018302 (Chemical Science, 2016).

Experiments:
[1] = test system: pUC19 plasmid DNA; assay: Thermal; format: binding; conditions: pUC19, phosphate buffer, 37 °C, 24 h, up to 5 : 1 BP : MC ratio
[2] = reference value, CD3OD; cited from earlier work
[3] = test system: A431 and A549 cancer cells; format: cell-based, human; conditions: 520 nm, 75 J cm^–2, compared to the dark control; maximum
Procedure, shortened: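 Photo index is the ratio of dark EC50 to green-light EC50 (520 nm, 60 min, 75 J cm–2). Light was applied after 6 h or 24 h dark pre-incubation with test compound (37 °C, 7% CO2). EC50 is the concentration giving 50% viability loss versus untreated wells.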

[4] = Singlet oxygen quantum yield by 1274 nm emission in CD3OD; format: physicochemical; conditions: 450 nm excitation, under air, 298 K
[5] = Photosubstitution quantum yield under blue light; format: physicochemical; conditions: blue light irradiation 450 nm, in water
[6] = test system: A549 cells; assay: Annexin V-FITC/propidium iodide flow cytometry; format: cell-based, human; conditions: A549, green light irradiation
Procedure, shortened: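 A549 cells were treated with test compound (1.5 μM or 10 μM, by complex) for 6 h in the dark. They then received 1 h green light (520 nm, 75 J cm–2) followed by 24 h dark incubation, or were kept dark throughout (31 h). Annexin V-FITC (525 nm) and propidium iodide (670 nm) were read by flow cytometry. Quadrants: lower left live, lower right apoptotic, upper left necrotic, upper right secondary necrotic.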

[7] = test system: A549 cells; assay: Cell fractionation and ruthenium uptake by ICP-MS; format: cell-based, human
Procedure, shortened: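 A549 cells were exposed to test compound for 6 h in the dark, then harvested. Cytosol, membrane, nuclei and cytoskeleton fractions were separated. Ruthenium in each fraction was quantified by ICP-MS.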

[8] = test system: pUC19 plasmid DNA; assay: Photoinduced binding to plasmid DNA, agarose gel; conditions: pUC19, 50 : 1 BP : MC, λirr = 520 nm, 5–60 min
Procedure, shortened: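 pUC19 plasmid was mixed with test compound (50:1 BP:MC) and irradiated at 520 nm for 5, 15, 30, 45 or 60 min. Controls were dark and irradiated DNA alone and a dark 50:1 sample. Cisplatin was included as a reference. Agarose gel with lambda DNA marker; linear dimer, open circular and supercoiled forms were scored.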

[9] = Dark stability in aqueous and DMSO solutions; format: physicochemical
Procedure, shortened: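 Test compound solutions in D2O or DMSO were kept in the dark, with DMSO also held at –20 °C, and monitored over time. Chloride effect in aqueous solution was probed by adding NaCl up to 0.15 M.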

[10] = test system: A549 cells; assay: Confocal microscopy of mitochondrial potential; format: cell-based, human; conditions: A549, TMRE and DRAQ5 staining, green light 75 J cm^–2
[11] = Water solubility; format: physicochemical

Row | Compound | dark thermal DNA binding [1] | quantum yield of 1O2 generation (Φref) [2] [%] | photo-indices (increase in cytotoxicity after green light vs dark) [3] | quantum yield of 1O2 generation (Φ1O2) [4] [%] | photosubstitution quantum yield (ΦPS) [5] [%] | type of cell death (photocytotoxicity) [6] | preference for the membrane fraction (intracellular distribution) ([7]; A549, 6 h in the dark at EC50 concentration, cell fractionation) | total uptake (ruthenium) ([7]; A549, 6 h in the dark at concentration corresponding to the EC50 value, ICP-MS) [ng/10^6 cells] | photoinduced DNA binding [8] | dark stability of DMSO solution ([9]; DMSO, –20 °C) | stability of Ru–S bond with dmso ligand ([9]; aqueous or DMSO solutions, 298 K) | hydrolysis of chloride ligand ([9]; upon dissolution in deionized water or D2O) | effect of light irradiation on mitochondria and nuclear DNA [10] | solubility in water [11]
1 | N.N.[Cl][Pt][Cl] [Cisplatin, cis-diamineplatinum(II) dichloride, reference compound] | typical DNA binding results |  |  |  |  |  |  |  |  |  |  |  |  | 
2 | [Cl][Ru][Cl].c1ccc(-c2ccccn2)nc1.c1ccc(-c2ccccn2)nc1.c1ccc(-c2ccccn2)nc1 [[Ru(bpy)3]Cl2] |  | 73 |  |  |  |  |  |  |  |  |  |  |  | 
3 | [Ru(biqbpy)(dmso)Cl]Cl [[1]Cl] | negligible binding |  | up to 22 | 1.3 | 0.3 | apoptosis without any sign of necrosis | strong | 16 | significant retardation of the SC form | stable in the dark at –20 °C for at least six months | remained stable | immediately hydrolysed | diminished the mitochondrial membrane potential and induced chromosomal condensation | water-soluble
